What all share (assay type): functional
Assay [1] concerns Mus musculus. Kind of assay: Antihyperlipidemic activity in olive oil-treated ddY mouse assessed as serum triglyceride level at 50 mg/kg, po after 6 hrs. Put shortly: (§1)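 Male ddY mice (25-30 g) kept at 23 ± 2 °C on standard chow, fasted 24-26 h with free access to water, conscious. Test sample given orally; olive oil (5 mL/kg, p.o.) given 30 min later. Blood drawn from the infraorbital venous plexus 2, 4 and 6 h after olive oil. Serum TG measured enzymatically (triglyceride E test). Means ± SEM, n = 5-12 per group.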

Assay [2] has as its system Mus musculus. Kind of assay: Antihyperlipidemic activity in olive oil-treated ddY mouse assessed as serum triglyceride level at 100 mg/kg, po after 4 hrs. Put shortly:
as §1

The subject of assay [3] is Mus musculus. The assay is described as follows: Antihyperlipidemic activity in olive oil-treated ddY mouse assessed as serum triglyceride level at 50 mg/kg, po after 4 hrs. In a few lines: as §1
For assay [4], the system named is Mus musculus. Kind of assay: Antihyperlipidemic activity in olive oil-treated ddY mouse assessed as serum triglyceride level at 100 mg/kg, po after 6 hrs. Put shortly:
as §1

The test system of assay [5] is Mus musculus. The assay is described as follows: Antihyperlipidemic activity in olive oil-treated ddY mouse assessed as serum triglyceride level at 100 mg/kg, po after 2 hrs. Put shortly: as §1
Assay [6] relates to Mus musculus. The assay is described as follows: Antihyperlipidemic activity in olive oil-treated ddY mouse assessed as serum triglyceride level at 50 mg/kg, po after 2 hrs. In a few lines:
as §1

For assay [7], the system named is Mus musculus. The assay is described as follows: Antihyperlipidemic activity in olive oil-treated ddY mouse assessed as serum triglyceride level at 125 mg/kg, po after 6 hrs. Put shortly: as §1
In assay [8] the test system is Mus musculus. The assay is described as follows: Antihyperlipidemic activity in olive oil-treated ddY mouse assessed as serum triglyceride level at 125 mg/kg, po after 4 hrs. Put shortly:
as §1

Assay [9] relates to Mus musculus. Kind of assay: Antihyperlipidemic activity in olive oil-treated ddY mouse assessed as serum triglyceride level at 250 mg/kg, po after 4 hrs. Put shortly:
as §1

Assay [10] has as its system Mus musculus. The assay is described as follows: Antihyperlipidemic activity in olive oil-treated ddY mouse assessed as serum triglyceride level at 250 mg/kg, po after 6 hrs. Put shortly:
as §1

The subject of assay [11] is Mus musculus. Kind of assay: Antihyperlipidemic activity in olive oil-treated ddY mouse assessed as serum triglyceride level at 250 mg/kg, po after 2 hrs. In a few lines: as §1
In assay [12] the test system is Mus musculus. The assay is described as follows: Antihyperlipidemic activity in olive oil-treated ddY mouse assessed as serum triglyceride level at 500 mg/kg, po after 6 hrs. In a few lines: as §1
The subject of assay [13] is Mus musculus. Kind of assay: Antihyperlipidemic activity in olive oil-treated ddY mouse assessed as serum triglyceride level at 500 mg/kg, po after 2 hrs. In a few lines: as §1
For assay [14], the system named is Mus musculus. Kind of assay: Antihyperlipidemic activity in olive oil-treated ddY mouse assessed as serum triglyceride level at 500 mg/kg, po after 4 hrs. In a few lines:
as §1

The subject of assay [15] is Mus musculus. The assay is described as follows: Antihyperlipidemic activity in olive oil-treated ddY mouse assessed as serum triglyceride level at 125 mg/kg, po after 2 hrs. Put shortly: as §1
The subject of assay [16] is Mus musculus. Kind of assay: Antihyperlipidemic activity in olive oil-treated ddY mouse assessed as serum triglyceride level at 25 mg/kg, po after 4 hrs. Put shortly: as §1
Assay [17] has as its system Mus musculus. The assay is described as follows: Antihyperlipidemic activity in olive oil-treated ddY mouse assessed as serum triglyceride level at 25 mg/kg, po after 6 hrs. Put shortly:
as §1

Assay [18] has as its system Mus musculus. The assay is described as follows: Antihyperlipidemic activity in olive oil-treated ddY mouse assessed as serum triglyceride level at 25 mg/kg, po after 2 hrs. In a few lines:
as §1

In assay [19] the test system is Mus musculus. The assay is described as follows: Antihyperlipidemic activity in olive oil-treated ddY mouse assessed as serum triglyceride level at 12.5 mg/kg, po after 4 hrs. In a few lines:
as §1

Assay [20] has as its system Mus musculus. The assay is described as follows: Antihyperlipidemic activity in olive oil-treated ddY mouse assessed as serum triglyceride level at 12.5 mg/kg, po after 6 hrs. In a few lines: as §1
In assay [21] the test system is Mus musculus. Kind of assay: Antihyperlipidemic activity in olive oil-treated ddY mouse assessed as serum triglyceride level at 12.5 mg/kg, po after 2 hrs. Put shortly: as §1
For assay [22], the system named is Mus musculus. Kind of assay: Antihyperlipidemic activity in olive oil-treated ddY mouse assessed as serum triglyceride level at 6.25 mg/kg, po after 2 hrs. Put shortly: as §1
Assay [23] deals with Mus musculus. The assay is described as follows: Antihyperlipidemic activity in olive oil-treated ddY mouse assessed as serum triglyceride level at 6.25 mg/kg, po after 6 hrs. In a few lines: as §1
In assay [24] the test system is Mus musculus. Kind of assay: Antihyperlipidemic activity in olive oil-treated ddY mouse assessed as serum triglyceride level at 6.25 mg/kg, po after 4 hrs. In a few lines:
as §1

Consider `CC1(C)C[C@H]2C3=CC[C@@H]4[C@@]5(C)CC[C@H](O[C@@H]6O[C@H](C(=O)O)[C@@H](O)[C@H](O[C@@H]7OC[C@H](O)[C@H](O)[C@H]7O[C@@H]7OC[C@@H](O)[C@H](O)[C@H]7O)[C@H]6O[C@@H]6O[C@H](CO)[C@H](O)[C@H](O)[C@H]6O)[C@@](C)(C=O)C5CC[C@@]4(C)[C@]3(C)C[C@@H](O)[C@@]2(CO)[C@@H](O)[C@@H]1O` (stereo partly drawn), for which the Activity in the assay on Mus musculus [1] stood at 332.3 mg/dL; in the assay on Mus musculus [2] it was 363.2 mg/dL; with Mus musculus [3] it was 410.5 mg/dL; with Mus musculus [4], 314.3 mg/dL; in the assay on Mus musculus [5] it was 440.8 mg/dL; in the assay on Mus musculus [6] it was 468.7 mg/dL.
Take `CCOC(=O)C(C)(C)Oc1ccc(Cl)cc1` [CLOFIBRATE]: the Activity in the assay on Mus musculus [7] came out at 333.4 mg/dL; in the assay with Mus musculus [8], 295 mg/dL; with Mus musculus [9], 340.5 mg/dL; with Mus musculus [10], 443.3 mg/dL; in the assay on Mus musculus [11] it was 441.2 mg/dL; with Mus musculus [12] it was 373.5 mg/dL. Moreover, the values for the Activity with Mus musculus [13], in the assay on Mus musculus [14] and in the assay on Mus musculus [15] were 318.2 mg/dL, 239.7 mg/dL and 377.5 mg/dL, respectively.
For the molecule `C/C=C\C(=O)O[C@H]1[C@H](OC(C)=O)[C@]2(CO)[C@H](O)C[C@]3(C)C(=CC[C@@H]4[C@@]5(C)CC[C@H](O[C@@H]6O[C@H](C(=O)O)[C@@H](O)[C@H](O[C@@H]7OC[C@H](O)[C@H](O)[C@H]7O[C@@H]7OC[C@@H](O)[C@H](O)[C@H]7O)[C@H]6O[C@@H]6O[C@H](CO)[C@H](O)[C@H](O)[C@H]6O)C(C)(C)C5CC[C@]43C)[C@@H]2CC1(C)C` (stereo partly drawn) [FLORATHEASAPONIN A], the Activity in the assay with Mus musculus [1] is 256.8 mg/dL; in the assay on Mus musculus [16], 251.8 mg/dL; with Mus musculus [17], 135.7 mg/dL; with Mus musculus [18] it was 411 mg/dL; with Mus musculus [2] it was 242 mg/dL; with Mus musculus [3], 392.9 mg/dL. Also, the Activity in the assay with Mus musculus [4] was determined as 322.3 mg/dL; in the assay with Mus musculus [5], 158.3 mg/dL; in the assay with Mus musculus [6], 387.4 mg/dL.
Regarding `CCCCCCCCCCC[C@@H](C[C@@H]1OC(=O)[C@H]1CCCCCC)OC(=O)[C@H](CC(C)C)NC=O` [ORLISTAT], the Activity in the assay with Mus musculus [16] came out at 132.2 mg/dL; in the assay on Mus musculus [19] it was 176 mg/dL; in the assay on Mus musculus [20], 189.7 mg/dL; in the assay with Mus musculus [17], 140.1 mg/dL; in the assay on Mus musculus [21] it was 187.9 mg/dL; with Mus musculus [22] it was 266.4 mg/dL. Also, the figures for the Activity in the assay with Mus musculus [23], with Mus musculus [18] and in the assay on Mus musculus [24] were 155.6 mg/dL, 158.9 mg/dL and 179.3 mg/dL, respectively.
On to `C/C=C\C(=O)O[C@H]1[C@H](OC(C)=O)[C@]2(CO)[C@H](O)C[C@]3(C)C(=CC[C@@H]4[C@@]5(C)CC[C@H](O[C@@H]6O[C@H](C(=O)O)[C@@H](O)[C@H](O[C@@H]7OC[C@H](O)[C@H](O)[C@H]7O[C@@H]7OC[C@@H](O)[C@H](O)[C@H]7O)[C@H]6O[C@@H]6O[C@H](CO)[C@H](O)[C@H](O)[C@H]6O)[C@@](C)(C=O)C5CC[C@]43C)[C@@H]2CC1(C)C` (stereo partly drawn) [THEASAPONIN E1], for which the Activity is 267.2 mg/dL in the assay with Mus musculus [1]; 430.7 mg/dL in the assay with Mus musculus [16]; 233.9 mg/dL in the assay with Mus musculus [17]; 578.5 mg/dL with Mus musculus [18]; 389.5 mg/dL in the assay on Mus musculus [2]; 312.2 mg/dL in the assay on Mus musculus [3]. Also, the Activity with Mus musculus [4] was 294.9 mg/dL; with Mus musculus [5] it was 342.3 mg/dL; in the assay on Mus musculus [6], 373.9 mg/dL.
On to `C/C=C\C(=O)O[C@H]1[C@H](O)[C@]2(COC(C)=O)[C@H](O)C[C@]3(C)C(=CC[C@@H]4[C@@]5(C)CC[C@H](O[C@@H]6O[C@H](C(=O)O)[C@@H](O)[C@H](O[C@@H]7OC[C@H](O)[C@H](O)[C@H]7O[C@@H]7OC[C@@H](O)[C@H](O)[C@H]7O)[C@H]6O[C@@H]6O[C@H](CO)[C@H](O)[C@H](O)[C@H]6O)[C@@](C)(C=O)C5CC[C@]43C)[C@@H]2CC1(C)C` (stereo partly drawn) [THEASAPONIN E2], for which the Activity in the assay with Mus musculus [1] is 361.3 mg/dL; with Mus musculus [2], 507 mg/dL; in the assay with Mus musculus [3], 507.5 mg/dL; with Mus musculus [4], 396.4 mg/dL; in the assay with Mus musculus [5], 509.4 mg/dL; in the assay on Mus musculus [6] it was 552.9 mg/dL.

The values are drawn from ChEMBL document CHEMBL1141803, “Floratheasaponins A-C, acylated oleanane-type triterpene oligoglycosides with anti-hyperlipidemic activities from flowers of the tea plant (Camellia sinensis)” (2005).
